Reference: ChEMBL document CHEMBL1255475, “Mutant prevention concentrations of four carbapenems against gram-negative rods” (2010)

Experiments:
Assay type in all cases: functional
Escherichia coli [1] = assay: Antibacterial activity against beta-lactamase-positive ESBL-positive Escherichia coli E456 assessed as mutant prevention concentration after overnight incubation
Summary of the method: (§1)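 Overnight growth on blood trypticase soy agar (35°C, air) was resuspended in 0.9% saline and counted on drug-free Mueller-Hinton agar. […] Colonies were retested by agar dilution to confirm mutants. MPC was the lowest concentration preventing resistant-mutant growth.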

Escherichia coli [2] = assay: Antibacterial activity against beta-lactamase-negative Escherichia coli E408 assessed as mutant prevention concentration after overnight incubation
Acinetobacter baumannii [3] = assay: Antibacterial activity against Acinetobacter baumannii A851 assessed as mutant prevention concentration after overnight incubation
Pseudomonas aeruginosa [4] = assay: Antibacterial activity against Pseudomonas aeruginosa P322 assessed as mutant prevention concentration after overnight incubation
Pseudomonas aeruginosa [5] = assay: Antibacterial activity against Pseudomonas aeruginosa P358 assessed as mutant prevention concentration after overnight incubation
Escherichia coli [6] = assay: Antibacterial activity against beta-lactamase-negative Escherichia coli E346 assessed as mutant prevention concentration after overnight incubation
Acinetobacter baumannii [7] = assay: Antibacterial activity against Acinetobacter baumannii A896 assessed as mutant prevention concentration after overnight incubation
Acinetobacter baumannii [8] = assay: Antibacterial activity against Acinetobacter baumannii A890 assessed as mutant prevention concentration after overnight incubation
Acinetobacter baumannii [9] = assay: Antibacterial activity against Acinetobacter baumannii A884 assessed as mutant prevention concentration after overnight incubation
Pseudomonas aeruginosa [10] = assay: Antibacterial activity against Pseudomonas aeruginosa P337 assessed as mutant prevention concentration after overnight incubation
Escherichia coli [11] = assay: Antibacterial activity against beta-lactamase-positive ESBL-negative Escherichia coli E483 assessed as mutant prevention concentration after overnight incubation; summary of the method: as §1
Escherichia coli [12] = assay: Antibacterial activity against beta-lactamase-negative Escherichia coli E424 assessed as mutant prevention concentration after overnight incubation
Pseudomonas aeruginosa [13] = assay: Antibacterial activity against Pseudomonas aeruginosa P328 assessed as mutant prevention concentration after overnight incubation
Escherichia coli [14] = assay: Antibacterial activity against beta-lactamase-negative Escherichia coli E347 assessed as mutant prevention concentration after overnight incubation
Pseudomonas aeruginosa [15] = assay: Antibacterial activity against Pseudomonas aeruginosa P332 assessed as mutant prevention concentration after overnight incubation
Pseudomonas aeruginosa [16] = assay: Antibacterial activity against Pseudomonas aeruginosa P327 assessed as mutant prevention concentration after overnight incubation
Pseudomonas aeruginosa [17] = assay: Antibacterial activity against Pseudomonas aeruginosa P340 assessed as mutant prevention concentration after overnight incubation
Klebsiella pneumoniae [18] = assay: Antibacterial activity against beta-lactamase-positive ESBL-negative Klebsiella pneumoniae E472 assessed as mutant prevention concentration after overnight incubation; summary of the method: as §1
Escherichia coli [19] = assay: Antibacterial activity against beta-lactamase-positive ESBL-positive Escherichia coli E465 assessed as mutant prevention concentration after overnight incubation; summary of the method: as §1
Escherichia coli [20] = assay: Antibacterial activity against beta-lactamase-positive ESBL-negative Escherichia coli E484 assessed as mutant prevention concentration after overnight incubation; summary of the method: as §1
Acinetobacter baumannii [21] = assay: Antibacterial activity against Acinetobacter baumannii A910 assessed as mutant prevention concentration after overnight incubation
Pseudomonas aeruginosa [22] = assay: Antibacterial activity against Pseudomonas aeruginosa P323 assessed as mutant prevention concentration after overnight incubation
Escherichia coli [23] = assay: Antibacterial activity against beta-lactamase-positive ESBL-negative Escherichia coli E430 assessed as mutant prevention concentration after overnight incubation; summary of the method: as §1
Escherichia coli [24] = assay: Antibacterial activity against beta-lactamase-positive ESBL-positive Escherichia coli E459 assessed as mutant prevention concentration after overnight incubation; summary of the method: as §1
Escherichia coli [25] = assay: Antibacterial activity against beta-lactamase-negative Escherichia coli E425 assessed as mutant prevention concentration after overnight incubation
Acinetobacter baumannii [26] = assay: Antibacterial activity against Acinetobacter baumannii A897 assessed as mutant prevention concentration after overnight incubation
Acinetobacter baumannii [27] = assay: Antibacterial activity against Acinetobacter baumannii A848 assessed as mutant prevention concentration after overnight incubation
Escherichia coli [28] = assay: Antibacterial activity against beta-lactamase-negative Escherichia coli E344 assessed as mutant prevention concentration after overnight incubation
Acinetobacter baumannii [29] = assay: Antibacterial activity against Acinetobacter baumannii A850 assessed as mutant prevention concentration after overnight incubation
Pseudomonas aeruginosa [30] = assay: Antibacterial activity against Pseudomonas aeruginosa P352 assessed as mutant prevention concentration after overnight incubation
Acinetobacter baumannii [31] = assay: Antibacterial activity against Acinetobacter baumannii A912 assessed as mutant prevention concentration after overnight incubation
Acinetobacter baumannii [32] = assay: Antibacterial activity against Acinetobacter baumannii A903 assessed as mutant prevention concentration after overnight incubation
Klebsiella pneumoniae [33] = assay: Antibacterial activity against beta-lactamase-positive ESBL-positive Klebsiella pneumoniae E457 assessed as mutant prevention concentration after overnight incubation; summary of the method: as §1
Acinetobacter baumannii [34] = assay: Antibacterial activity against Acinetobacter baumannii A911 assessed as mutant prevention concentration after overnight incubation
Escherichia coli [35] = assay: Antibacterial activity against beta-lactamase-negative Escherichia coli E409 assessed as mutant prevention concentration after overnight incubation
Pseudomonas aeruginosa [36] = assay: Antibacterial activity against Pseudomonas aeruginosa P370 assessed as mutant prevention concentration after overnight incubation
Escherichia coli [37] = assay: Antibacterial activity against beta-lactamase-positive ESBL-positive Escherichia coli E452 incubated up to 7 days by agar dilution method; conditions: E452, 168 h
Summary of the method: (§2)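 MIC by CLSI agar dilution, with quality-control strains in each run. Beta-lactamase status was set by 30 μg cefazolin Kirby-Bauer disk diffusion. ESBL status was set by cefotaxime and ceftazidime disks (30 μg) with and without clavulanic acid (10 μg).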

Klebsiella pneumoniae [38] = assay: Antibacterial activity against beta-lactamase-positive ESBL-positive Klebsiella pneumoniae E475 incubated up to 7 days by agar dilution method; conditions: E475, 168 h
Klebsiella pneumoniae [39] = assay: Antibacterial activity against beta-lactamase-positive ESBL-negative Klebsiella pneumoniae E480 incubated up to 7 days by agar dilution method; conditions: E480, 168 h
Klebsiella pneumoniae [40] = assay: Antibacterial activity against beta-lactamase-positive ESBL-positive Klebsiella pneumoniae E476 incubated up to 7 days by agar dilution method; conditions: E476, 168 h
Escherichia coli [41] = assay: Antibacterial activity against beta-lactamase-negative Escherichia coli E409 […] by agar dilution method
Escherichia coli [42] = assay: Antibacterial activity against beta-lactamase-positive ESBL-positive Escherichia coli E446 incubated up to 7 days by agar dilution method; conditions: E446, 168 h; summary of the method: as §2
Klebsiella pneumoniae [43] = assay: Antibacterial activity against beta-lactamase-positive ESBL-positive Klebsiella pneumoniae E457 incubated up to 7 days by agar dilution method; conditions: E457, 168 h; summary of the method: as §2
Escherichia coli [44] = assay: Antibacterial activity against beta-lactamase-positive ESBL-negative Escherichia coli E483 […] by agar dilution method
Escherichia coli [45] = assay: Antibacterial activity against beta-lactamase-positive ESBL-positive Escherichia coli E450 incubated up to 7 days by agar dilution method; conditions: E450, 168 h; summary of the method: as §2
Klebsiella pneumoniae [46] = assay: Antibacterial activity against beta-lactamase-negative Klebsiella pneumoniae E419 incubated up to 7 days by agar dilution method; conditions: E419, 168 h
Klebsiella pneumoniae [47] = assay: Antibacterial activity against beta-lactamase-negative Klebsiella pneumoniae E361 incubated up to 7 days by agar dilution method; conditions: E361, 168 h
Klebsiella pneumoniae [48] = assay: Antibacterial activity against beta-lactamase-negative Klebsiella pneumoniae E420 incubated up to 7 days by agar dilution method; conditions: E420, 168 h; summary of the method: as §2
Klebsiella pneumoniae [49] = assay: Antibacterial activity against beta-lactamase-negative Klebsiella pneumoniae E360 incubated up to 7 days by agar dilution method; conditions: E360, 168 h

C[C@@H](O)[C@H]1C(=O)N2C(C(=O)O)=C(SCCNC=N)C[C@H]12 [IMIPENEM ANHYDROUS]
128 µg/mL: MPC (Pseudomonas aeruginosa [5])
0.5 µg/mL: MPC (Escherichia coli [6]) | MPC (Escherichia coli [12]) | MPC (Escherichia coli [14]) | MPC (Escherichia coli [19]) | MPC (Escherichia coli [24]) | MPC (Escherichia coli [25]) | MPC (Escherichia coli [28]) | MPC (Klebsiella pneumoniae [33])
>16 µg/mL: MPC (Escherichia coli [20])
1 µg/mL: MPC (Escherichia coli [1]) | MPC (Escherichia coli [2]) | MPC (Acinetobacter baumannii [7]) | MPC (Acinetobacter baumannii [8]) | MPC (Acinetobacter baumannii [26]) | MPC (Acinetobacter baumannii [32]) | MPC (Escherichia coli [35])
32 µg/mL: MPC (Pseudomonas aeruginosa [4]) | MPC (Pseudomonas aeruginosa [13]) | MPC (Klebsiella pneumoniae [18]) | MPC (Pseudomonas aeruginosa [30])
4 µg/mL: MPC (Acinetobacter baumannii [9]) | MPC (Escherichia coli [11]) | MPC (Acinetobacter baumannii [31])
64 µg/mL: MPC (Pseudomonas aeruginosa [22])
16 µg/mL: MPC (Pseudomonas aeruginosa [10]) | MPC (Pseudomonas aeruginosa [15]) | MPC (Pseudomonas aeruginosa [16]) | MPC (Pseudomonas aeruginosa [36])
8 µg/mL: MPC (Acinetobacter baumannii [3]) | MPC (Acinetobacter baumannii [21]) | MPC (Acinetobacter baumannii [27]) | MPC (Acinetobacter baumannii [29]) | MPC (Acinetobacter baumannii [34])
2 µg/mL: MPC (Pseudomonas aeruginosa [17]) | MPC (Escherichia coli [23])

C[C@@H](O)[C@H]1C(=O)N2C(C(=O)O)=C(S[C@@H]3CN[C@H](C(=O)N(C)C)C3)[C@H](C)[C@H]12 [MEROPENEM]
1 µg/mL: MPC (Acinetobacter baumannii [8]) | MPC (Acinetobacter baumannii [26])
4 µg/mL: MIC (Klebsiella pneumoniae [38]) | MPC (Acinetobacter baumannii [7]) | MIC (Klebsiella pneumoniae [40]) | MPC (Escherichia coli [11]) | MPC (Pseudomonas aeruginosa [17]) | MPC (Acinetobacter baumannii [21]) | MPC (Pseudomonas aeruginosa [22]) | MPC (Acinetobacter baumannii [31])
8 µg/mL: MPC (Acinetobacter baumannii [9]) | MPC (Pseudomonas aeruginosa [10]) | MPC (Pseudomonas aeruginosa [16]) | MPC (Pseudomonas aeruginosa [30]) | MPC (Acinetobacter baumannii [32]) | MPC (Acinetobacter baumannii [34])
0.125 µg/mL: MPC (Escherichia coli [1]) | MPC (Escherichia coli [23]) | MPC (Escherichia coli [24]) | MPC (Klebsiella pneumoniae [33])
>1 µg/mL: MPC (Escherichia coli [19])
0.06 µg/mL: MPC (Escherichia coli [2]) | MPC (Escherichia coli [6]) | MPC (Escherichia coli [12]) | MPC (Escherichia coli [14]) | MIC (Klebsiella pneumoniae [43]) | MPC (Escherichia coli [25]) | MIC (Klebsiella pneumoniae [46]) | MIC (Klebsiella pneumoniae [47]) | MPC (Escherichia coli [35])
2 µg/mL: MIC (Klebsiella pneumoniae [39])
32 µg/mL: MPC (Acinetobacter baumannii [3]) | MPC (Pseudomonas aeruginosa [5]) | MPC (Pseudomonas aeruginosa [15]) | MPC (Klebsiella pneumoniae [18]) | MPC (Acinetobacter baumannii [27])
16 µg/mL: MPC (Pseudomonas aeruginosa [4]) | MPC (Pseudomonas aeruginosa [13]) | MPC (Escherichia coli [20]) | MPC (Acinetobacter baumannii [29])
0.5 µg/mL: MIC (Escherichia coli [44])
>4 µg/mL: MPC (Pseudomonas aeruginosa [36])
0.03 µg/mL: MIC (Escherichia coli [37]) | MIC (Escherichia coli [41]) | MIC (Escherichia coli [42]) | MIC (Escherichia coli [45]) | MPC (Escherichia coli [28]) | MIC (Klebsiella pneumoniae [48]) | MIC (Klebsiella pneumoniae [49])
